Results reported in ChEMBL document CHEMBL1909581, “Growth inhibition of human lung cancer cells via down-regulation of epidermal growth factor receptor signaling by yuanhuadine, a daphnane diterpene from Daphne genkwa” (J Nat Prod, 2011).
Calls of active or inactive are those of the source. No cut-off for these calls is given here.

Assays:
A549 [1] = assay: Downregulation of c-myc expression in human A549 cells at G1 phase at 5 to 100 nM after 24 to 48 hrs by Western blot analysis; format: functional, cell-based
In short: (§1)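 A549 cells treated with a range of concentrations for 24 or 48 h. Lysates run on 6–15% SDS-PAGE and blotted to PVDF, blocked in 5% milk/PBST. Primary antibodies overnight at 4 °C, secondary 2 h at room temperature, ECL detection. Representative of three independent experiments.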

NCI-H1993 [2] = assay: Antiproliferative activity against gefitinib resistant human NCI-H1993 cells after 3 days by SRB assay; format: functional, cell-based; settings: NCI-H1993, 72 h
[3] = molecular target: Epidermal growth factor receptor (Homo sapiens) (UniProt P00533); assay: Inhibition of EGFR-mediated ERK1/2 phosphorylation in EGF-stimulated human A549 cells pretreated at 5 to 100 nM by Western blot analysis; format: cell-based
A549 [4] = assay: Cell cycle arrest in human A549 cells assessed as accumulation at S phase at 20 nM after 48 hrs by propidium iodide staining-based flow cytometric analysis (reference value: 31.6 %); format: functional
A549 [5] = assay: Antiproliferative activity against human A549 cells after 3 days by SRB assay; format: functional, cell-based; settings: A549, 72 h
In short: (§2)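 Cells seeded at 5 × 10^4 cells/mL and exposed to a range of concentrations for 3 days. Fixed with 10% TCA, then SRB stain read. Growth expressed as % of solvent-treated control. IC50 obtained by nonlinear regression of percent survival versus concentration.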

[6] = molecular target: Hepatocyte growth factor receptor (Homo sapiens) (UniProt P08581); assay: Inhibition of c-Met-mediated p70S6K phosphorylation in HGF-stimulated human A549 cells pretreated at 5 to 100 nM by Western blot analysis; format: cell-based
In short: (§3)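 A549 cells pretreated for 2 h with the compound at 5, 20 or 100 nM, then stimulated with HGF (50 ng/mL) for 10 min. c-Met and its downstream signalling proteins read by Western blot (SDS-PAGE, PVDF transfer, ECL detection).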

[7] = molecular target: Glycogen synthase kinase-3 beta (Homo sapiens) (UniProt P49841); assay: Inhibition of GSK3-beta in human A549 cells after 24 hrs by Western blot analysis; format: cell-based
In short: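 A549 cells (RPMI 1640, 10% FBS, 37 °C, 5% CO2) exposed to the compound at various concentrations for 24 or 48 h. Lysates run on 6–15% SDS-PAGE, transferred to PVDF, probed with primary antibodies overnight at 4 °C, and detected by ECL. Blots shown are representative of three independent experiments.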

A549 [8] = assay: Inhibition of Akt-signaling in human A549 cells at 5 to 40 nM after 24 hrs by Western blot analysis; format: cell-based
In short: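 A549 cells exposed for 24 or 48 h to a range of concentrations. Akt/mTOR pathway proteins in lysates assessed by Western blot (SDS-PAGE, PVDF, ECL detection).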

A549 [9] = assay: Downregulation of cyclin A expression in human A549 cells at G1 phase at 5 to 100 nM after 24 to 48 hrs by Western blot analysis; format: functional, cell-based; in short: as §1
A549 [10] = assay: Cell cycle arrest in human A549 cells assessed as accumulation at G0/G1 phase at 5 nM after 48 hrs by propidium iodide staining-based flow cytometric analysis (reference value: 49.6 %); format: functional
[11] = molecular target: Hepatocyte growth factor receptor (Homo sapiens) (UniProt P08581); assay: Inhibition of c-Met-mediated ERK1/2 phosphorylation in HGF-stimulated human A549 cells pretreated at 5 to 100 nM by Western blot analysis; format: cell-based; in short: as §3
SK-MES-1 = assay: Antiproliferative activity against human SK-MES cells after 3 days by SRB assay; format: functional, cell-based; settings: SK-MES-1, 72 h; in short: as §2
A549 [12] = assay: Downregulation of cyclin E expression in human A549 cells at G1 phase at 5 to 100 nM after 24 to 48 hrs by Western blot analysis; format: functional, cell-based; in short: as §1
[13] = molecular target: Hepatocyte growth factor receptor (Homo sapiens) (UniProt P08581); assay: Inhibition of c-Met-mediated FKHRL1 phosphorylation in HGF-stimulated human A549 cells pretreated at 5 to 100 nM by Western blot analysis; format: cell-based; in short: as §3
Mus musculus = assay: Toxicity in BALB/c mouse xenografted with human A549 cells in assessed as body weight at 0.5 mg/kg, po once daily for 14 days measured for 27 days relative to control; format: organism-based; design: dose 0.5 mg/kg, route oral; settings: in vivo, 648 h
In short: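 Female nu/nu mice were injected sc in the right flank with 3 × 10^6 A549 cells. At about 100 mm3 tumour volume, mice were randomised into groups of five. Compound was given orally at 0.2 or 0.5 mg/kg once daily for 14 days in ethanol/Tween 80/H2O (1:1:98). Body weight and overt toxicity were monitored against vehicle controls.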

A549 [14] = assay: Cell cycle arrest in human A549 cells assessed as accumulation at S phase at 20 nM after 24 hrs by propidium iodide staining-based flow cytometric analysis (reference value: 31.6 %); format: functional
A549 [15] = assay: Cell cycle arrest in human A549 cells assessed as accumulation at Sub-G1 phase at 20 nM after 48 hrs by propidium iodide staining-based flow cytometric analysis (reference value: 0.2 %); format: functional
A549 [16] = assay: Antiproliferative activity against human A549 cells assessed as reduction in colonies after treatment for 24 hrs measured after 14 days using Giemsa staining; format: functional, cell-based
In short: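 A549 plated at 100 cells per 35 mm dish. After 24 h, medium with compound added for 24 h, then PBS wash and 14 days' growth in drug-free medium. Colonies methanol-fixed, Giemsa-stained, counted, and expressed as % of DMSO-treated control.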

NCI-H1993 [17] = assay: Antiproliferative activity against human NCI-H1993 cells after 3 days by SRB assay; format: functional, cell-based; settings: NCI-H1993, 72 h
NCI-H358 = assay: Antiproliferative activity against human NCI-H358 cells after 3 days by SRB assay; format: functional, cell-based; settings: NCI-H358, 72 h; in short: as §2

Hepatocyte growth factor receptor (Homo sapiens), sequence (P08581 whole entry): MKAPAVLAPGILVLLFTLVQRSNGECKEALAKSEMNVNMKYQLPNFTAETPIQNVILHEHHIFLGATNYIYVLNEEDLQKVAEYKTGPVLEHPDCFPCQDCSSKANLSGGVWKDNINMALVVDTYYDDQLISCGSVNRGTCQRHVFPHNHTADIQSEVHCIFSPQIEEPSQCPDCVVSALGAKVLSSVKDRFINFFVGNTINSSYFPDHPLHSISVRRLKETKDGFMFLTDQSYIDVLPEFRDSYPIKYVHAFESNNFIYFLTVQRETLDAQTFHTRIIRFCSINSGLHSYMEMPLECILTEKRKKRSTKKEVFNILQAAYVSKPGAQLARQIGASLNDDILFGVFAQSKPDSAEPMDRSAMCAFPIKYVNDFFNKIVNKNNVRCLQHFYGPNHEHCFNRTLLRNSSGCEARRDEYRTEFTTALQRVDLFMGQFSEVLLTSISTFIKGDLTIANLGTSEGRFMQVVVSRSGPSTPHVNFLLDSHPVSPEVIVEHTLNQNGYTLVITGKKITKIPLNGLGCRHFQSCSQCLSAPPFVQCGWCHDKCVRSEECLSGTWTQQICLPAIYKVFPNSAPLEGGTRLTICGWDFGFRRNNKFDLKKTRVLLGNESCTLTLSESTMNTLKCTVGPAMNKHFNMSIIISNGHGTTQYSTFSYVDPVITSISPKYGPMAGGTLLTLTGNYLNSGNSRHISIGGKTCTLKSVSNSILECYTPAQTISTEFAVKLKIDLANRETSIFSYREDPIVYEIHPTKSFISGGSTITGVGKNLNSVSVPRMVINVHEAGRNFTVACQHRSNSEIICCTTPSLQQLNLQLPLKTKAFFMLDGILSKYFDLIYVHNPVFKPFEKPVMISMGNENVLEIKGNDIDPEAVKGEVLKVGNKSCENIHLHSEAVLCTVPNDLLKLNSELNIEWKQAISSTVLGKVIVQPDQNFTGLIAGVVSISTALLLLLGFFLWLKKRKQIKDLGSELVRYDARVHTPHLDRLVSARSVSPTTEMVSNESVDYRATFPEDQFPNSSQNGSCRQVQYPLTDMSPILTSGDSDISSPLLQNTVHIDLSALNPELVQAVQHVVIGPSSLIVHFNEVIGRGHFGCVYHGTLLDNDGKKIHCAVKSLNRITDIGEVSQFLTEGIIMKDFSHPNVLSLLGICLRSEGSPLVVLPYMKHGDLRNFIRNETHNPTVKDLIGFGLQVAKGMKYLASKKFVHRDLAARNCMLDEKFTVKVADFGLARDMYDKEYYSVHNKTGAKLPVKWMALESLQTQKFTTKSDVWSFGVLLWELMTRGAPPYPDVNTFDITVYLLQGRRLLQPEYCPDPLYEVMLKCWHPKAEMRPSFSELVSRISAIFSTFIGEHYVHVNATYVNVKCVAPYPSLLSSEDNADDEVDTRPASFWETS
Glycogen synthase kinase-3 beta (Homo sapiens), sequence (P49841 whole entry, looked up): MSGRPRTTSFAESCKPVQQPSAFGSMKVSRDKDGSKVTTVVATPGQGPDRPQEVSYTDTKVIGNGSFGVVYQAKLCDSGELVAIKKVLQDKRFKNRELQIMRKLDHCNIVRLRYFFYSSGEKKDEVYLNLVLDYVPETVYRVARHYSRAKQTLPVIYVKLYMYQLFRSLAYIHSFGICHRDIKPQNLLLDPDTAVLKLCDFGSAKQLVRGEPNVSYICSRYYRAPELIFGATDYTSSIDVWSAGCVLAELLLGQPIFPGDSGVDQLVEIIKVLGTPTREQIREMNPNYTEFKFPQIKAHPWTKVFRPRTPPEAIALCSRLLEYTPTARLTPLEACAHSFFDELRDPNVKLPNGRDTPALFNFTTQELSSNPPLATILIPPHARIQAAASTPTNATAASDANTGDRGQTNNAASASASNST
Epidermal growth factor receptor (Homo sapiens), sequence (P00533 whole entry): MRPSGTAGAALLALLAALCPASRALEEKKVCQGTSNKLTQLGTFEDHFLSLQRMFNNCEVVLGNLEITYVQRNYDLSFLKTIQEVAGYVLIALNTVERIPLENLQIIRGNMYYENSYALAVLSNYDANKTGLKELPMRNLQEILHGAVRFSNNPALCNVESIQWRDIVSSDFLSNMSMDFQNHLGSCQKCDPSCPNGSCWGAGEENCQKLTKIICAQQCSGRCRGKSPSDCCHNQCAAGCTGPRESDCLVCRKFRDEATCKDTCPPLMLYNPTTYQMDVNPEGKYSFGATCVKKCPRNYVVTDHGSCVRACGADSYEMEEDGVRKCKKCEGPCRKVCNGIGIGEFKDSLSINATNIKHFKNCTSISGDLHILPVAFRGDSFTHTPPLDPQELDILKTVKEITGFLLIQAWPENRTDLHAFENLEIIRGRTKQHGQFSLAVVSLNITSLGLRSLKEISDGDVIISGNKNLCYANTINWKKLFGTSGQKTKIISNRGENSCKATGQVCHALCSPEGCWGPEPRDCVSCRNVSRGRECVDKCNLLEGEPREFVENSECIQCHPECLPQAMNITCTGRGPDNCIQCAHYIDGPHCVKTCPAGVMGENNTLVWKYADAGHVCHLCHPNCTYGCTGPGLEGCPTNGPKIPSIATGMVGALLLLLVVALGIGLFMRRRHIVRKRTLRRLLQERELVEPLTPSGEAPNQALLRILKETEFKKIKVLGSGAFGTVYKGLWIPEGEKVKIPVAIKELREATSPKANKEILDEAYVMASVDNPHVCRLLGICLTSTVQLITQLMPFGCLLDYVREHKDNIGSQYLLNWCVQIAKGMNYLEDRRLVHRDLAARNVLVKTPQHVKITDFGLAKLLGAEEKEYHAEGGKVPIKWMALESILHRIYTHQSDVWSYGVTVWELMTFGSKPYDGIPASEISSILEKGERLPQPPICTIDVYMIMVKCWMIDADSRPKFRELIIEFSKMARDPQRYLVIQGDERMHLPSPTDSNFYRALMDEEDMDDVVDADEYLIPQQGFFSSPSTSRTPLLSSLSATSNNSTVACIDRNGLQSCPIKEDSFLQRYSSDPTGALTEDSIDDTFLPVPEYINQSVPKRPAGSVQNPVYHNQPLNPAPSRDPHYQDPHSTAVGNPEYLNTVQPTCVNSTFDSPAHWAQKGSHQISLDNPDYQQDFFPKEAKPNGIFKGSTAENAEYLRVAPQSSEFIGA

With `C=C(C)[C@@]12O[C@@]3(/C=C/C=C/CCCCC)O[C@@H]1[C@@H]1[C@@H]4O[C@]4(CO)[C@@H](O)[C@]4(O)C(=O)C(C)=C[C@H]4[C@@]1(O3)[C@H](C)[C@H]2OC(C)=O` [YUANHUADINE] the Activity (A549 [1]) was “Active”, the IC50 (NCI-H1993 [2]) was 4.1 nM and the inhibition [3] was “Active”. The Activity (A549 [4]) was 15.6%, the IC50 (A549 [5]) was 12 nM and the inhibition [6] was “Active”. For the same molecule, the inhibition [7] was “Dose-dependent effect”, the inhibition (A549 [8]) was “Active” and the Activity (A549 [9]) was “Active”. For the same molecule, the Activity (A549 [10]) was 62.2%, the inhibition [11] was “Active” and the IC50 (SK-MES-1) was < 0.001 nM. The Activity (A549 [12]) was “Active”, the inhibition [13] was “Active” and the Activity (Mus musculus) was “Non-toxic”. The Activity (A549 [14]) was 7.3%, the Activity (A549 [15]) was 0.4% and the Activity (A549 [16]) was “Active”. It also gave an IC50 (NCI-H1993 [17]) of 4.7 nM and an IC50 (NCI-H358) of 9100 nM.
